Assay results from ChEMBL document CHEMBL1137710, “Synthesis and in vitro antitumor activity of new quinoxaline derivatives” (2009).

Columns and labels:
Type in all cases: functional
NCI/ADR-RES = assay: Growth inhibition of human NCI/ADR-RES cells after 48 hrs by sulforhodamine B assay
Summary of the method: (§1)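 NCI 60-human-tumor-cell-line panel, with compounds tested over a 5-log dose range. Values are taken from dose-response curves as log10 molar concentrations: GI50 is 50% net growth inhibition, TGI is total growth inhibition, and LC50 is 50% net cell death.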

786-0 = assay: Growth inhibition of human 786-0 cells after 48 hrs by sulforhodamine B assay; conditions: 786-0, 48 h; summary of the method: as §1
M14 = assay: Growth inhibition of human M14 cells after 48 hrs by sulforhodamine B assay; conditions: M14, 48 h; summary of the method: as §1
UO-31 = assay: Growth inhibition of human UO31 cells after 48 hrs by sulforhodamine B assay; conditions: UO-31, 48 h
Summary of the method: (§2)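 Run in the NCI 60-human-tumour-cell-line panel, tested over a 5-log dose range. Dose–response curves gave three values per cell line, each as a log10 molar concentration: GI50 (50% inhibition of net cell growth), TGI (total inhibition of net growth) and LC50 (50% net cell death). The mean graph midpoint is the arithmetic mean over all lines, with insensitive lines entered at the highest concentration tested.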

IGROV-1 = assay: Growth inhibition of human IGROV1 cells after 48 hrs by sulforhodamine B assay; conditions: IGROV-1, 48 h; summary of the method: as §1
OVCAR-3 = assay: Growth inhibition of human OVCAR-3 cells after 48 hrs by sulforhodamine B assay; conditions: OVCAR-3, 48 h; summary of the method: as §1
NCI-H322M = assay: Growth inhibition of human NCI-H322M cells after 48 hrs by sulforhodamine B assay; summary of the method: as §1
MCF7 [1] = assay: Growth inhibition of human MCF7 cells after 48 hrs by sulforhodamine B assay; conditions: MCF7, 48 h; summary of the method: as §1
CAKI-1 = assay: Growth inhibition of human Caki1 cells after 48 hrs by sulforhodamine B assay; conditions: CAKI-1, 48 h; summary of the method: as §1
SNB-19 = assay: Growth inhibition of human SNB19 cells after 48 hrs by sulforhodamine B assay; conditions: SNB-19, 48 h; summary of the method: as §2
HL-60(TB) = assay: Growth inhibition of human HL-60(TB) cells after 48 hrs by sulforhodamine B assay; conditions: HL-60, 48 h
Summary of the method: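 Tested only on compounds active in a three-line prescreen, in the NCI 60-human-tumour-cell-line panel over a 5-log dose range. Values come from dose–response curves as log10 molar GI50, the concentration inhibiting 50% net cell growth. Log10 TGI (total growth inhibition) and log10 LC50 (50% net cell death) were derived too. Mean graph midpoints include insensitive lines at the highest concentration tested.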

UACC-62 = assay: Growth inhibition of human UACC62 cells after 48 hrs by sulforhodamine B assay; conditions: UACC-62, 48 h; summary of the method: as §2
NCI-H522 = assay: Growth inhibition of human NCI-H522 cells after 48 hrs by sulforhodamine B assay; conditions: NCI-H522, 48 h; summary of the method: as §1
[2] = Growth inhibition of human Hs 578T cells after 48 hrs by sulforhodamine B assay; summary of the method: as §1
SK-MEL-28 = assay: Growth inhibition of human SK-MEL-28 cells after 48 hrs by sulforhodamine B assay; conditions: SK-MEL-28, 48 h; summary of the method: as §1
U-251 = assay: Growth inhibition of human U251 cells after 48 hrs by sulforhodamine B assay; conditions: U-251, 48 h; summary of the method: as §2
HOP-62 = assay: Growth inhibition of human HOP62 cells after 48 hrs by sulforhodamine B assay; conditions: HOP-62, 48 h; summary of the method: as §1
MCF7 [3] = assay: Anticancer activity against human MCF7 cells assessed as cell growth at 100 uM after 48 hrs by sulforhodamine B assay; conditions: MCF7, 48 h, read-out: Activity
LOX IMVI = assay: Growth inhibition of human LOXIMVI cells after 48 hrs by sulforhodamine B assay; summary of the method: as §1
SW-620 = assay: Growth inhibition of human SW620 cells after 48 hrs by sulforhodamine B assay; conditions: SW-620, 48 h; summary of the method: as §2
K562 = assay: Growth inhibition of human K562 cells after 48 hrs by sulforhodamine B assay; conditions: K562, 48 h; summary of the method: as §1
SF-268 [4] = assay: Anticancer activity against human SF268 cells assessed as cell growth at 100 uM after 48 hrs by sulforhodamine B assay; conditions: SF-268, 48 h, read-out: Activity
[5] = Growth inhibition of human […] cells after 48 hrs by sulforhodamine B assay; summary of the method: as §1
OVCAR-8 = assay: Growth inhibition of human OVCAR8 cells after 48 hrs by sulforhodamine B assay; conditions: OVCAR-8, 48 h; summary of the method: as §1
MDA-MB-435 = assay: Growth inhibition of human MDA-MB-435 cells after 48 hrs by sulforhodamine B assay; conditions: MDA-MB-435, 48 h; summary of the method: as §1
PC-3 = assay: Growth inhibition of human PC3 cells after 48 hrs by sulforhodamine B assay; conditions: PC-3, 48 h; summary of the method: as §1
NCI-H460 = assay: Anticancer activity against human NCI-H460 cells assessed as cell growth at 100 uM after 48 hrs by sulforhodamine B assay; conditions: NCI-H460, 48 h, read-out: Activity
SF-268 [6] = assay: Growth inhibition of human SF268 cells after 48 hrs by sulforhodamine B assay; conditions: SF-268, 48 h; summary of the method: as §1
[7] = read-out: pLC50 (the source's name) (converted)

Compound: COc1cc(CNc2nc3cc(N)cc(N)c3nc2-c2ccccc2)cc(OC)c1OC
- GI50 (NCI/ADR-RES): 10.2 µM
- CC50 (NCI/ADR-RES; [7]): 46.8 µM
- TGI (NCI/ADR-RES; read-out: pTGI (converted)): 21.9 µM
- GI50 (786-0): 15.5 µM
- CC50 (786-0; [7]): > 50.1 µM
- TGI (786-0; read-out: pTGI (converted)): > 50.1 µM
- GI50 (M14): 9.55 µM
- CC50 (M14; [7]): 34.7 µM
- TGI (M14; read-out: pTGI (converted)): 18.2 µM
- GI50 (UO-31): 11.2 µM
- CC50 (UO-31; [7]): > 50.1 µM
- TGI (UO-31; read-out: pTGI (converted)): > 50.1 µM
- GI50 (IGROV-1): 9.12 µM
- CC50 (IGROV-1; [7]): > 50.1 µM
- TGI (IGROV-1; read-out: pTGI (converted)): > 50.1 µM
- GI50 (OVCAR-3): 1150 nM
- CC50 (OVCAR-3; [7]): 18.2 µM
- TGI (OVCAR-3; read-out: pTGI (converted)): 3.39 µM
- GI50 (NCI-H322M): 3.02 µM
- LC50 (NCI-H322M): > 50.1 µM
- TGI (NCI-H322M; read-out: pTGI (converted)): 15.8 µM
- GI50 (MCF7 [1]): 1550 nM
- CC50 (MCF7 [1]; [7]): > 50.1 µM
- TGI (MCF7 [1]; read-out: pTGI (converted)): > 50.1 µM
- GI50 (CAKI-1): 1910 nM
- CC50 (CAKI-1; [7]): 31.6 µM
- TGI (CAKI-1; read-out: pTGI (converted)): 8.71 µM
- GI50 (SNB-19): 7.24 µM
- LC50 (SNB-19): > 50.1 µM
- TGI (SNB-19; read-out: pTGI (converted)): 20.9 µM
- GI50 (HL-60(TB)): 1260 nM
- LC50 (HL-60(TB)): > 50.1 µM
- TGI (HL-60(TB); read-out: pTGI (converted)): > 50.1 µM
- GI50 (UACC-62): 8.13 µM
- CC50 (UACC-62; [7]): 29.5 µM
- TGI (UACC-62; read-out: pTGI (converted)): 15.5 µM
- GI50 (NCI-H522): > 50.1 µM
- LC50 (NCI-H522): > 50.1 µM
- TGI (NCI-H522; read-out: pTGI (converted)): > 50.1 µM
- GI50 [2]: 3.02 µM
- CC50 [2, 7]: > 50.1 µM
- TGI ([2]; read-out: pTGI (converted)): 33.1 µM
- GI50 (SK-MEL-28): 8.51 µM
- CC50 (SK-MEL-28; [7]): 36.3 µM
- TGI (SK-MEL-28; read-out: pTGI (converted)): 17.8 µM
- GI50 (U-251): 1740 nM
- LC50 (50% net cell kill) (U-251): 30.2 µM
- TGI (U-251; read-out: pTGI (converted)): 6.31 µM
- GI50 (HOP-62): 17 µM
- LC50 (HOP-62): > 50.1 µM
- TGI (HOP-62; read-out: pTGI (converted)): > 50.1 µM
- growth at 100 µM (MCF7 [3]): 0%
- GI50 (LOX IMVI): 3.16 µM
- LC50 (LOX IMVI): 26.3 µM
- TGI (LOX IMVI; read-out: pTGI (converted)): 10.5 µM
- GI50 (SW-620): 1550 nM
- CC50 (SW-620; [7]): > 50.1 µM
- TGI (SW-620; read-out: pTGI (converted)): 4.47 µM
- GI50 (K562): 1780 nM
- LC50 (K562): > 50.1 µM
- TGI (K562; read-out: pTGI (converted)): > 50.1 µM
- growth at 100 µM (SF-268 [4]): 15%
- GI50 [5]: 692 nM
- LC50 [5]: > 50.1 µM
- TGI ([5]; read-out: pTGI (converted)): 3.02 µM
- GI50 (OVCAR-8): 6.92 µM
- CC50 (OVCAR-8; [7]): 31.6 µM
- TGI (OVCAR-8; read-out: pTGI (converted)): 14.8 µM
- GI50 (MDA-MB-435): 229 nM
- CC50 (MDA-MB-435; [7]): 2880 nM
- TGI (MDA-MB-435; read-out: pTGI (converted)): 912 nM
- GI50 (PC-3): 2190 nM
- CC50 (PC-3; [7]): > 50.1 µM
- TGI (PC-3; read-out: pTGI (converted)): > 50.1 µM
- growth at 100 µM (NCI-H460): 7%
- GI50 (SF-268 [6]): 2950 nM
- LC50 (SF-268 [6]): 49 µM
- TGI (SF-268 [6]; read-out: pTGI (converted)): 14.1 µM
